# Assay results pooled from the literature.
# Compare with care: the assays were run in different laboratories.
# Target: Serine/threonine-protein kinase 10 (STK10, Homo sapiens, UniProt O94804)
SMILES,test,setting,endpoint,value
C1=C/COCc2cc(ccc2OCCN2CCCC2)Nc2nccc(n2)-c2cccc(c2)COC/1,cell-free assay,0.1 µM,remaining signal,89%
C=CC(=O)N1CCC([C@@H]2CCNc3c(C(N)=O)c(-c4ccc(Oc5ccccc5)cc4)nn32)CC1,"enzyme activity, inhibitor",1 µM,inhibition,0%
Cc1ccc(NC(=O)c2ccnc(C(F)(F)F)c2)cc1-c1cc(OCCO)nc(N2CCOCC2)c1,"binding, competition with immobilised ligand",1 µM,remaining binding,21%
C#Cc1cc(-c2cc(Nc3nc(N[C@@H](C)c4ccc(F)cn4)ncc3Cl)n[nH]2)ccc1C=O,"enzyme activity, inhibitor",0.2 µM,inhibition,36.5%
CN1CCN(C(=O)c2ccc(NC(=O)Nc3ccc(N(C)c4ccnc(Nc5ccc(CS(C)(=O)=O)cc5)n4)cc3)cc2)CC1,"binding, competition with immobilised ligand",1 µM,remaining binding,0.4%
COc1ccc2oc(-c3ccc4nc(N)oc4c3)c/c(=N\c3ccccc3NC(=O)CCN)c2c1,binding,1 µM,remaining binding,100%
CCCCC(=O)Nc1ccc(-c2ccc3ncn(CCC)c(=O)c3c2)cn1,"binding, competition with immobilised ligand",0.5 µM,remaining binding,99%
C=CC(=O)N1CCC[C@@H](n2nc(-c3ccc(Oc4ccccc4)cc3)c3c(N)ncnc32)C1,"enzyme activity, inhibitor",1 µM,inhibition,46%
